Active and inactive are the calls of the source.
What was measured:
Mus musculus [1] = experiment: Analgetic activity in albino CD-1 mouse assessed as inhibition of thermally-induced pain at 20 to 40 mg/kg, ip relative to control; assay type: functional; design: scale not given: the % may be the effect or the level left; settings: dose mg/kg 20-40; route intraperitoneal
Outline: (§1)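 Male albino CD-1 mice (18-25 g) were given compound ip in distilled water and tested 60-90 min later on a hot wire analgetic apparatus at 50°. Reaction times were compared with saline-pretreated controls. Each point used 5 treated and 20 control mice and is reported as mean ± SEM in seconds. Statistics were analysis of variance followed by t test or Mann-Whitney U.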

Mus musculus [2] = experiment: Antidepressant activity in albino CD-1 mouse assessed as inhibition of reserpine-induced sedation up to 40 mg/kg, ip; assay type: functional, organism-based; design: dose 40 mg/kg
Outline: (§2)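 CD-1 male mice were dosed ip in distilled water 60-90 min before challenge with reserpine (4 mg/kg ip). Hypothermia, sedation and ptosis were assessed. Rectal temperature was taken with a tele-thermometer fitted with a small-animal probe.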

Mus musculus [3] = experiment: Antidepressant activity in albino CD-1 mouse assessed as potentiation of L-dopa-induced effect up to 40 mg/kg, ip; assay type: functional, organism-based; design: dose 40 mg/kg
Outline: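 Compound was given ip in distilled water to male CD-1 mice. Potentiation of stimulation induced by L-Dopa (100 mg/kg ip) was assessed.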

Mus musculus [4] = experiment: Analgetic activity in albino CD-1 mouse assessed as inhibition of thermally-induced pain at 10 to 15 mg/kg, ip relative to control; assay type: functional; settings: dose mg/kg 10-15; route intraperitoneal; outline: as §1
Mus musculus [5] = experiment: Antidepressant activity in albino CD-1 mouse assessed as inhibition of reserpine-induced hypothermia up to 40 mg/kg, ip; assay type: functional, organism-based; design: dose 40 mg/kg; outline: as §2
Mus musculus [6] = experiment: Antiparkinson activity in ip dosed albino CD-1 mouse assessed as inhibition of oxotremorine-induced diarrhea, and tremors; assay type: functional, organism-based
[7] = Acute toxicity in ip dosed albino CD-1 mouse after 24 hrs; assay type: organism-based; settings: in vivo
Outline: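 Male albino CD-1 mice (18-25 g), groups of eight. Each mouse got a single ip injection of compound dissolved in distilled water. Lethality was scored 24 hr after dosing. LD50 was calculated with 95% confidence limits by the Litchfield and Wilcoxon method.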

Ileum [8] = experiment: Antispasmodic activity in guinea pig ileum assessed as inhibition of histamine-induced contraction at 10^-8 to 10^-6 M; assay type: functional, tissue-based; settings: Cavia porcellus
Outline: (§3)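 Isolated guinea pig ileum (both sexes) was suspended in Krebs' solution at 37 ± 0.5°, gassed with 95% O2-5% CO2. Antihistaminic, anticholinergic and nonselective antispasmodic activity were measured.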

Mus musculus [9] = experiment: Toxicity in ip dosed albino CD-1 mouse assessed as muscle weakness and flaccidity; assay type: organism-based, Muscle tissue; settings: in vivo
Mus musculus [10] = experiment: Antipsychotic activity in ip dosed albino CD-1 mouse assessed as spontaneous motor activity for 15 mins intervals for 2 hrs by conditioned avoidance test; assay type: functional; settings: for ED50: CD-1, ip
Mus musculus [11] = experiment: Antidepressant activity in albino CD-1 mouse assessed as inhibition of reserpine-induced ptosis up to 40 mg/kg, ip; assay type: functional, organism-based; design: dose 40 mg/kg; outline: as §2
Mus musculus [12] = experiment: Antiparkinson activity in albino CD-1 mouse assessed as inhibition of oxotremorine-induced diarrhea, and tremors at 20 to 40 mg/kg, ip; assay type: functional; design: scale not given: the % may be the effect or the level left; settings: dose mg/kg 20-40; route intraperitoneal
Mus musculus [13] = experiment: Antiparkinson activity in albino CD-1 mouse assessed as inhibition of oxotremorine-induced salivation at 100 mg/kg, ip; assay type: functional; design: scale not given: the % may be the effect or the level left
Outline: (§4)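 Five male CD-1 mice per group were pretreated ip with saline or compound 60-90 min before oxotremorine 1.0 mg/kg ip. Oxotremorine-induced hypothermia or salivation was then assessed.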

Mus musculus [14] = experiment: Antiparkinson activity in albino CD-1 mouse assessed as inhibition of oxotremorine-induced diarrhea, and tremors at 5 to 40 mg/kg, ip; assay type: functional, organism-based
Mus musculus [15] = experiment: Analgetic activity in albino CD-1 mouse assessed as inhibition of thermally-induced pain at 10 to 20 mg/kg, ip; assay type: functional, organism-based; outline: as §1
[16] = Neurotoxicity against ip dosed albino CD-1 mouse by rotarod test; assay type: toxicity, organism-based; settings: in vivo
Outline: (§5)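 Male CD-1 mice (18-25 g), five per group, were dosed ip in distilled water. The endpoint was failure to stay for 1 min on a horizontal rod rotating at 6 rpm. Time of peak effect was determined on the rod, and TD50 was measured at that time. TD50 is given with 95% confidence limits by Litchfield-Wilcoxon.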

Mus musculus [17] = experiment: Toxicity in albino CD-1 mouse assessed as reduction of rectal temperature at 40 mg/kg, ip; assay type: organism-based; design: dose 40 mg/kg, route intraperitoneal; settings: in vivo
Outline: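 Rectal temperature of male CD-1 mice was recorded by tele-thermometer with a small-animal probe at time of peak activity (60-90 min) after 40 mg/kg ip in distilled water.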

Ileum [18] = experiment: Antispasmodic activity in guinea pig ileum assessed as inhibition of barium chloride-induced spasm at 5 x 10^-7 M; assay type: functional; settings: Cavia porcellus; outline: as §3
Ileum [19] = experiment: Antispasmodic activity in guinea pig ileum assessed as inhibition of acetylcholine-induced contraction at 10^-8 to 10^-6 M; assay type: functional, tissue-based; settings: Cavia porcellus; outline: as §3
Mus musculus [20] = experiment: Neuromuscular blocking activity in albino CD-1 mouse up to 20 mg/kg, ip; assay type: organism-based; design: dose 20 mg/kg, route intraperitoneal; settings: in vivo
Outline: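 Male CD-1 mice were dosed ip in distilled water and tested 60-90 min later. Neuromuscular blockade was judged by ability to remain on a wire mesh screen inclined at 60°.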

Mus musculus [21] = experiment: Antiparkinson activity in albino CD-1 mouse assessed as inhibition of oxotremorine-induced hypothermia at 40 mg/kg, ip; assay type: functional, organism-based; design: dose 40 mg/kg; outline: as §4
Mus musculus [22] = experiment: Neurotoxicity against ip dosed albino CD-1 mouse assessed as time of peak effect by rotarod test; assay type: toxicity, organism-based; settings: in vivo; outline: as §5
Mus musculus [23] = experiment: Acute toxicity in ip dosed albino CD-1 mouse assessed as mortality after 2 to 3 hrs; assay type: organism-based; settings: in vivo
Mus musculus [24] = experiment: Anticonvulsant activity in albino CD-1 mouse assessed as protection against pentylenetetrazol-induced tonic seizure ratio at 40 mg/kg, ip administered 60 to 90 mins before pentylenetetrazol challenge relative to control; assay type: functional; settings: route intraperitoneal
Outline: (§6)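 Male CD-1 mice (18-25 g), 8-10 per group, received saline (1 ml/100 g) or compound (40 mg/kg) ip 60-90 min before seizure induction. Seizures were induced by iv infusion of 0.5% pentylenetetrazole solution. The minimal (clonic) and maximal (tonic) seizure thresholds were determined.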

Mus musculus [25] = experiment: Anticonvulsant activity in albino CD-1 mouse assessed as protection against pentylenetetrazol-induced clonic seizure ratio at 40 mg/kg, ip administered 60 to 90 mins before pentylenetetrazol challenge relative to control; assay type: functional; settings: route intraperitoneal; outline: as §6
Mus musculus [26] = experiment: Antiparkinson activity in albino CD-1 mouse assessed as inhibition of oxotremorine-induced diarrhea, and tremors at 5 mg/kg, ip; assay type: functional; design: scale not given: the % may be the effect or the level left; settings: route intraperitoneal
Mus musculus [27] = experiment: Analgetic activity in albino CD-1 mouse assessed as inhibition of thermally-induced pain at 5 mg/kg, ip; assay type: functional, organism-based; design: dose 5 mg/kg; outline: as §1

| SMILES | Activity (Mus musculus [1]) | Activity (Mus musculus [2]) | Activity (Mus musculus [3]) | fold change (FC) (Mus musculus [4]) | Activity (Mus musculus [5]) | Activity (Mus musculus [6]) | LD50 at 24 h [7] | inhibition (Ileum [8]) | Activity (Mus musculus [9]) | Activity (Mus musculus [10]) | ED50 (Mus musculus [10]) | Activity (Mus musculus [11]) | Activity (Mus musculus [14]) | Activity (Mus musculus [15]) | TD50 [16] | T (Mus musculus [17]) | inhibition at 0.5 µM (Ileum [18]) | inhibition (Ileum [19]) | Activity (Mus musculus [20]) | Activity (Mus musculus [21]) | also measured |
| --- | --- | --- | --- | --- | --- | --- | --- | --- | --- | --- | --- | --- | --- | --- | --- | --- | --- | --- | --- | --- | --- |
| CCN(C)[C@@H]1CCN([C@@H]2Cc3ccccc3Sc3ccc(Cl)cc32)C1 | 23% | inactive | inactive | 1.5 | inactive | Dose-dependent effect | 217 mg/kg | Active | Toxic | Dose-dependent effect | 6.4 mg/kg | inactive | Active | Active | 6.4 mg/kg | 5.1 °C | 40% | Active | Non-toxic | inactive | Activity (Mus musculus [12]): 93%; Activity (Mus musculus [13]; route intraperitoneal): 60%; Time (Mus musculus [22]): 60 min; Activity (Mus musculus [23]): Toxic; Ratio (Mus musculus [24]): 0.75; Ratio (Mus musculus [25]): 1.08; Activity (Mus musculus [26]): 60%; Activity (Mus musculus [27]): Active |
| CCN(C)[C@H]1CCN([C@@H]2Cc3ccccc3Sc3ccc(Cl)cc32)C1 | 23% | inactive | inactive | 1.5 | inactive | Dose-dependent effect | 177 mg/kg | Active | Toxic | Dose-dependent effect | 12 mg/kg | inactive | Active | Active | 12.5 mg/kg | 5.1 °C | 40% | Active | Non-toxic | inactive | Activity (Mus musculus [13]; route intraperitoneal): 27%; Time (Mus musculus [22]): 60 min; Activity (Mus musculus [23]): Toxic; Ratio (Mus musculus [24]): 1; Ratio (Mus musculus [25]): 1.27 |
| CCN(C)[C@@H]1CCN([C@H]2Cc3ccccc3Sc3ccc(Cl)cc32)C1 | 23% | inactive | inactive | 1.5 | inactive | Dose-dependent effect | 186 mg/kg | Active | Toxic | Dose-dependent effect | 12 mg/kg | inactive | Active | Active | 13.6 mg/kg | 5.1 °C | 40% | Active | Non-toxic | inactive | Activity (Mus musculus [13]): inactive; Time (Mus musculus [22]): 60 min; Activity (Mus musculus [23]): Toxic; Ratio (Mus musculus [24]): 0.73; Ratio (Mus musculus [25]): 1.24 |
| CCN(C)[C@H]1CCN([C@H]2Cc3ccccc3Sc3ccc(Cl)cc32)C1 | 23% | inactive | inactive | 1.5 | inactive | Dose-dependent effect | 175 mg/kg | Active | Toxic | Dose-dependent effect | 6.8 mg/kg | inactive | Active | Active | 6.2 mg/kg | 5.1 °C | 40% | Active | Non-toxic | inactive | Activity (Mus musculus [12]): 93%; Activity (Mus musculus [13]): inactive; Time (Mus musculus [22]): 60 min; Activity (Mus musculus [23]): Toxic; Ratio (Mus musculus [24]): 0.93; Ratio (Mus musculus [25]): 1.16; Activity (Mus musculus [26]): 60%; Activity (Mus musculus [27]): Active |
